Screening data deposited in PubChem by Johns Hopkins Ion Channel Center.
hERG rescue – shields human hERG channel from block by proarrhythmic agents; Q12809; CHO-hERG, FluxOR thallium flux, dofetilide IC70 present; activation (rescue from dofetilide block), less the hit threshold, % at 10 µM; 310,000 tested, 0.51% active; AID 1511;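 active = activation above the mean of controls blocked by dofetilide plus 5 SD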;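 also: thallium influx through hERG after potassium depolarization seen as dye fluorescence rise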
KCNK9 inh – blocks the human KCNK9 two-pore domain potassium channel. HEK293 KCNK9, FluxOR thallium flux fluorescence; active compounds read low. B-score at 10 µM. 310,000 tested, 1.2% active. AID 488922;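 active = ratio B-score over 3 SD below the library mean, with starting fluorescence within 5 SD of its mean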;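 also: negative B-score means less thallium flux so channel inhibition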
Target sequence (Q9NPC2 whole entry, looked up, the tested form may be a part): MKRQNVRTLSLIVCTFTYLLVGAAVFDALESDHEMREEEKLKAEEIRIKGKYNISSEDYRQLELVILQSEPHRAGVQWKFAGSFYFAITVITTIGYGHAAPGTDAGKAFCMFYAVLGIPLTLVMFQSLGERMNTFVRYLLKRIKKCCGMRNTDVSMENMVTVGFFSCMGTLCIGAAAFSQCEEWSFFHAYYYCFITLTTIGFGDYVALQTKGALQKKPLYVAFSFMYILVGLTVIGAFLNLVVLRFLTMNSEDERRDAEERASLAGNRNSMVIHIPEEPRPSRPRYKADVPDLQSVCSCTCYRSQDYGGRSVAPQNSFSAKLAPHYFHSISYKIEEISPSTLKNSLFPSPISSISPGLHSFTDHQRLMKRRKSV
KCNQ1 inh – blocks the human KCNQ1 potassium channel; CHO-K1 KCNQ1, FluxOR thallium flux fluorescence; active compounds read high; 310,000 tested, 1.3% active; P51787; B-score at 10 µM;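 active = compounds whose thallium flux B-score, printed positive for inhibition, exceeds three library SD while starting fluorescence stays within three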;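 also: channel opened by potassium depolarization with thallium stimulus after 20 min compound exposure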
KCNQ1 act – potentiates or activates the human KCNQ1 potassium channel; P51787; 310,000 tested, 0.35% active; AID 2648; B-score at 10 µM; CHO-K1 KCNQ1, thallium flux FluxOR fluorescence; active compounds read high;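 active = fluorescence ratio B-score, a plate-corrected score, at least three library SD, with initial intensity B-score within 5 SD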
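Test system: CHO-K1 cells stably expressing KCNQ1 / Medium: assay buffer / Also added: depolarizing K+/Tl+ stimulus, K2SO4 and Tl2SO4 each 12.5 mM in 5x stock / Incubation: 90 min dye loading and 20 min compound exposure, both at room temperature / Signal: thallium influx via FluxOR fluorescence, kinetic imaging / Evaluation: B score of baseline-normalized fluorescence ratio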
Kir21 block – inhibitors of mouse Kir2.1 inward-rectifier potassium channel | P35561 | HEK293-Kir2.1, FluxOR thallium flux fluorescence; active compounds read low | B-score at 10 µM | 310,000 tested, 0.85% active | AID 1672;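 active = fluorescence ratio B-score at or below minus 3 SD of library scores, with starting-brightness B-score within 2 SD, cut at about -4.2 in these data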;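 also: channel flux triggered by added potassium and thallium sulfate stimulus; B-score of peak minus minimum fluorescence over baseline after thallium stimulus; more negative B-score means stronger Kir2.1 block with less thallium influx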
KCNK3 inh – human KCNK3 channel inhibition, primary screen; O14649; CHO-KCNK3 thallium flux, FluxOR fluorescence; active compounds read low; B-score at 10 µM; 340,000 tested, 0.84% active;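 active = B-score under library mean minus 4 SD, starting fluorescence ratio at most library mean plus 5 SD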;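 also: more negative B-score means stronger inhibition of thallium flux through KCNK3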
KCNK3 confirm – confirmation of human KCNK3 two-pore domain potassium channel inhibitors. shares compounds with KCNK3 inh. CHO-KCNK3 thallium flux, FluxOR fluorescence; 0% buffer, 100% carvedilol maximal block. ratio percent of control, % at 10 µM. 2,400 tested, 99% active. AID 651638;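 active = ratio percent of control, averaged over triplicates, above buffer control mean plus 5 SD, cut at about 64% in these data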;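 also: ratio is the fluorescence rise from min to max over baseline after thallium stimulus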
KCNK3 noninduced – counter-screen for KCNK3 inhibitors: effect in non-induced cells. shares compounds with KCNK3 inh. non-induced KCNK3 parental cells, FluxOR thallium flux; active compounds read low. thallium flux ratio (lower = more inhibition) at 10 µM. AID 651747. 2,400 tested, 40% active;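 active = thallium flux ratio, averaged over three wells, more than 5 SD below the buffer control mean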;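 also: host cells are CHO cells without KCNK3 induction; ratio is peak minus trough fluorescence over baseline then normalized to buffer controls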
An asterisk follows results filed as active. A selection: hits, their analogues and other compounds. The true share with any hit is near 3.7%.

Results for COc1ccc(-c2nn3c(-c4ccccc4)nnc3s2)cc1 ?
hERG rescue: -7.5; KCNK9 inh: inactive; KCNQ1 inh: inactive; KCNQ1 act: inactive; Kir21 block: -1.76; KCNK3 inh: inactive

Results for COc1ccc(Cn2nnnc2C(CC(C)C)N2CCN(c3ccccc3)CC2)cc1 (stereo not drawn) ?
hERG rescue: -10.6; KCNK9 inh: inactive; KCNQ1 inh: inactive; KCNQ1 act: inactive; Kir21 block: 1.53; KCNK3 inh: -9*; KCNK3 confirm: 99.7*; KCNK3 noninduced: inactive

What do the screens show for `Cc1cc(O)c(C(C)C)cc1C1(c2cc(C(C)C)c(O)cc2C)OC(=O)c2ccccc21`?
hERG rescue: -1.4; KCNK9 inh: inactive; KCNQ1 inh: inactive; KCNQ1 act: inactive; Kir21 block: -3.1; KCNK3 inh: -9.06*; KCNK3 confirm: 120.0*; KCNK3 noninduced: 0.152*

What do the screens show for `Cc1ccc(NC(=S)N(C)C(c2ccccc2)c2ccccc2)cc1C`?
hERG rescue: -7.8; KCNK9 inh: inactive; KCNQ1 inh: inactive; KCNQ1 act: inactive; Kir21 block: 1.39; KCNK3 inh: -9.05*; KCNK3 confirm: 133.7*; KCNK3 noninduced: 0.122*

What do the screens show for `c1ccc(-c2nc(-n3nc4ccccc4n3)nc3ccccc23)cc1`?
hERG rescue: -13.5; KCNK9 inh: -7.92*; KCNQ1 inh: inactive; KCNQ1 act: inactive; Kir21 block: 1.28; KCNK3 inh: -14.4*; KCNK3 confirm: 87.7*; KCNK3 noninduced: 0.153*

How did NNc1nc(-c2ccccc2)c2ccccc2n1 do in these assays?
hERG rescue: -22.3; KCNK9 inh: inactive; KCNQ1 inh: inactive; KCNQ1 act: inactive; Kir21 block: -0.96; KCNK3 inh: inactive

What do the screens show for `CCOc1ccc(C(=O)C(C)OC(=O)C2CCN(c3ccc(C(F)(F)F)cn3)CC2)cc1` (stereo not drawn)?
hERG rescue: -10.6; KCNK9 inh: inactive; KCNQ1 inh: 8*; KCNQ1 act: inactive; Kir21 block: -0.12; KCNK3 inh: -9.36*; KCNK3 confirm: 82.7*; KCNK3 noninduced: 0.158*

What do the screens show for `CN(C)CCCCOc1ccccc1-c1ccccc1`?
hERG rescue: -9.0; KCNK9 inh: inactive; KCNQ1 inh: inactive; KCNQ1 act: inactive; Kir21 block: -2.67; KCNK3 inh: inactive

How did Cc1cc(Cl)ccc1NC(=S)NCc1ccccc1 do in these assays?
hERG rescue: -0.6; KCNK9 inh: inactive; KCNQ1 inh: inactive; KCNQ1 act: inactive; Kir21 block: 0.3; KCNK3 inh: -9.54*; KCNK3 confirm: 87.0*; KCNK3 noninduced: inactive

What do the screens show for `O=C(Nc1ccccc1N1CCCCC1)c1cccc(OC(F)F)c1`?
hERG rescue: -7.9; KCNK9 inh: inactive; KCNQ1 inh: inactive; KCNQ1 act: inactive; Kir21 block: -0.22; KCNK3 inh: -10.2*; KCNK3 confirm: 116.7*; KCNK3 noninduced: 0.15*

How did Cc1cc(N2C3CCC2CC(O)(c2ccc(F)cc2)C3)nc(-c2ccccc2)n1 (stereo not drawn) do in these assays?
hERG rescue: -9.3; KCNK9 inh: inactive; KCNQ1 inh: inactive; KCNQ1 act: inactive; Kir21 block: -0.99; KCNK3 inh: -10.3*; KCNK3 confirm: 101.3*; KCNK3 noninduced: 0.146*

What do the screens show for `O=C(Nc1ccccc1N1CCOCC1)c1cc2c(s1)CCCCC2`?
hERG rescue: -5.4; KCNK9 inh: inactive; KCNQ1 inh: inactive; KCNQ1 act: inactive; Kir21 block: 0.4; KCNK3 inh: -10.4*; KCNK3 confirm: 118.3*; KCNK3 noninduced: inactive

What do the screens show for `CN(c1ccc(Cl)cc1)c1cc(=O)n(C)c2ccccc12`?
hERG rescue: -4.6; KCNK9 inh: inactive; KCNQ1 inh: inactive; KCNQ1 act: inactive; Kir21 block: -7.03*; KCNK3 inh: -8.78*; KCNK3 confirm: 97.7*; KCNK3 noninduced: inactive

How did O=C(CCN1C(=O)CSc2ccccc21)Nc1ccc(OC(F)(F)F)cc1 do in these assays?
KCNK3 inh: inactive

What do the screens show for `CN1CCN(C2=C(Cl)C(=O)c3ccccc3C2=O)CC1`?
KCNK3 inh: -14.3*; KCNK3 confirm: 160.0*; KCNK3 noninduced: 0.0567*

How did C[C@H]1CN([C@@H](C)CO)C(=O)Cc2cc(NC(=O)C3CC3)ccc2O[C@H]1CN(C)Cc1ccc(C(=O)O)cc1 do in these assays?
KCNK3 inh: inactive

What do the screens show for `C#CCN1C(C)=C(C(=O)OC)C(c2cccc([N+](=O)[O-])c2)C(C(=O)OCC)=C1C` (stereo not drawn)?
KCNK3 inh: -12.1*; KCNK3 confirm: 109.0*; KCNK3 noninduced: inactive

What do the screens show for `COc1cc2cc(C(=O)N3CCN(Cc4ccc5c(c4)OCO5)CC3)c(=O)oc2cc1OC`?
hERG rescue: -10.7; KCNK9 inh: inactive; KCNQ1 inh: inactive; KCNQ1 act: inactive; Kir21 block: -0.61; KCNK3 inh: inactive

Results for Cc1ccc(C)c(N2CCN(C(=O)C3CCN(c4nc(C)cc(C)n4)CC3)CC2)c1 ?
hERG rescue: -12.9; KCNK9 inh: inactive; KCNQ1 inh: inactive; KCNQ1 act: inactive; Kir21 block: 1.84; KCNK3 inh: inactive

How did Cc1ccc(NC(=O)c2cccc(NC(=O)CC3SC(N4CCCCC4)=NC3=O)c2)nc1 (stereo not drawn) do in these assays?
hERG rescue: -17.1; KCNK9 inh: inactive; KCNQ1 inh: inactive; KCNQ1 act: inactive; Kir21 block: 1.74; KCNK3 inh: inactive

Results for CCCN(Cc1nnc(-c2ccccc2Cl)o1)C(=O)c1ccc(C)c(S(=O)(=O)N2CCOCC2)c1 ?
hERG rescue: -5.9; KCNK9 inh: inactive; KCNQ1 inh: inactive; KCNQ1 act: inactive; Kir21 block: -2.93; KCNK3 inh: inactive

What do the screens show for `OCC1(CCc2ccccc2)CCN(Cc2ccc(OC(F)F)cc2)CC1`?
hERG rescue: -16.4; KCNK9 inh: inactive; KCNQ1 inh: inactive; KCNQ1 act: inactive; Kir21 block: -3.04; KCNK3 inh: inactive
